Measurements published in ChEMBL document CHEMBL4145685, “Development of Second-Generation CDK2 Inhibitors for the Prevention of Cisplatin-Induced Hearing Loss” (J Med Chem, 2018).
Values after ≈ are worked out from the molar mass of the structure shown. Active and inactive are the calls of the source.

How the values were obtained:
[1] = Protection against cisplatin-induced cell death in neonatal mouse HEI-OC1 cells assessed as reduction in caspase-3/7 activity; assay type: functional
Spiral organ of cochlea [2] = assay: Protection against cisplatin-induced toxicity in P3 mouse cochlear explants assessed as increase in outer hair cell count at 150 nM incubated for 24 hrs by phalloidin staining based confocal microscopy; assay type: functional, tissue-based
Method in brief: (§1)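 P3 FVB mouse cochleae were cultured on filters in DMEM with 1% FBS and 50 μg/mL ampicillin, 37 °C, 5% CO2, for 1 d. They were pretreated with compound 1 h, then given cisplatin 150 μM plus compound for 1 d. Fixed in 4% PFA, phalloidin-stained, confocal imaged. OHCs counted per 160 μm; medium-only = full protection, cisplatin-only = none.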

CDK2/Cyclin A2 = CDK2/Cyclin A2 (Homo sapiens, UniProt P24941); assay: Inhibition of C-terminal His6-tagged human full length CDK2/N-terminal GST-tagged human full length Cyclin A using histone H1 and [gamma-32P]-ATP incubated for 30 mins by phosphorimage based assay; assay type: protein-complex assay
Mus musculus [3] = assay: Toxicity in adult FVB mouse at 2 to 50 uM dosed to each left ear by transtympanic injection after 15 days; assay type: organism-based; conditions: in vivo, other, 360 h
Method in brief: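 Adult FVB mice, blinded and randomized, received transtympanic left-ear 2, 10 or 50 μM compound or vehicle (PBS + 0.5% DMSO, 5 μL). Dosing was a single injection, or two injections 24 h apart in one series. Three to four mice per group. ABRs were recorded at 8, 16, 32 kHz after 15 days.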

Mus musculus [4] = assay: (§2) Protection against cisplatin-induced ototoxicity in adult FVB mouse assessed as reduction in outer hair cell loss in middle basal turn at 32 kHz dosed at 50 uM administered to each left ear by transtympanic injection dosed 1 hr before cisplatin injection and measured after 15 days; assay type: functional, organism-based
Method in brief: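 After day-15 ABR, cochleae were harvested from transtympanically dosed, cisplatin-treated adult FVB mice. Organ of Corti was stained with phalloidin, anti-parvalbumin and DAPI. OHCs were counted per 160 μm in the 32-kHz (middle basal turn) region. Mean ± SEM, paired 2-tailed t-test.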

[5] = target: Glycogen synthase kinase-3 beta (Homo sapiens) (UniProt P49841); assay: Inhibition of human full length GSK3beta expressed in mammalian expression system at 1 uM
Sequence of Glycogen synthase kinase-3 beta (Homo sapiens) (P49841 whole entry, looked up): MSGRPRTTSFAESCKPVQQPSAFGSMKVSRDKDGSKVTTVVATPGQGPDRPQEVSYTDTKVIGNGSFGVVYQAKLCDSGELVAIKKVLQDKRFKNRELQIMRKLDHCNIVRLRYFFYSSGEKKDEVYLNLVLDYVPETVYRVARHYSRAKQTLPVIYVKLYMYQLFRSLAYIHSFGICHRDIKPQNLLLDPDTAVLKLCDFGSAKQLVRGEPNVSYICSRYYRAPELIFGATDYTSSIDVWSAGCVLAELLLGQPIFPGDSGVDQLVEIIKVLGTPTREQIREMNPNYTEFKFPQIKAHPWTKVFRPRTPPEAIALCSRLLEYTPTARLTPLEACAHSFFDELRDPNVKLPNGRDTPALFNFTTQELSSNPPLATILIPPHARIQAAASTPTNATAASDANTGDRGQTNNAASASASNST
Method in brief: (§3)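 Competition binding screen at 1 μM over a 468-kinase panel. Kinases were T7-phage-tagged (grown in E. coli BL21-derived host) or produced in HEK-293 cells with DNA tags. They bound to immobilized biotinylated ligand beads with compound for 1 h at room temperature in SeaBlock/PBS/Tween/DTT buffer. Eluted kinase was quantified by qPCR.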

[6] = target: Glycogen synthase kinase-3 alpha (Homo sapiens) (UniProt P49840); assay: Inhibition of human full length GSK3alpha expressed in bacterial expression system at 1 uM; method in brief: as §3
Sequence of Glycogen synthase kinase-3 alpha (Homo sapiens) (P49840 2-483 limits assumed): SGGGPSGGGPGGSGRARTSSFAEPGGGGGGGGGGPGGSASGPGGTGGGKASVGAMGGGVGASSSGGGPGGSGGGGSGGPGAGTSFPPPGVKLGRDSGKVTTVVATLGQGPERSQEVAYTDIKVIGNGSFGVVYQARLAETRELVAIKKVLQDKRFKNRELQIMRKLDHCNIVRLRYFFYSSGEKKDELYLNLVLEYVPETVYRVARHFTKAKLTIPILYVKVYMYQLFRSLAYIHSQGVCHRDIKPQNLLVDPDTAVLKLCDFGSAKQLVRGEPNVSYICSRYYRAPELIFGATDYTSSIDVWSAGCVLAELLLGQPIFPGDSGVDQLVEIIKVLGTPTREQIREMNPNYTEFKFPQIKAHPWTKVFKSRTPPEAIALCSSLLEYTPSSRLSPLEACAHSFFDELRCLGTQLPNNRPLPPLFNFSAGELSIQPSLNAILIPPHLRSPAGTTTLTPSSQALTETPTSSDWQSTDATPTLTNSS

Mus musculus [7] = assay: as §2, with “auditory brainstem response threshold elevation by measuring ABR threshold shits” for “outer hair cell loss in middle basal turn”, “16” for “32”; assay type: functional
Method in brief: (§4)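 P30 FVB mice under isoflurane got a single 5 μL transtympanic injection (50 μM in saline with 0.5% DMSO, or vehicle) into the left ear. Cisplatin was given i.p. 1 h later. Closed-field left-ear ABR thresholds were taken before treatment and at day 15. Shift is post minus pre. Mice losing <10% bodyweight were excluded. Mean ± SEM, paired 2-tailed t-test.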

[8] = target: Cyclin-dependent kinase 7 (Homo sapiens) (UniProt P50613); assay: Inhibition of human full length CDK7 expressed in mammalian expression system at 1 uM; method in brief: as §3
Sequence of Cyclin-dependent kinase 7 (Homo sapiens) (P50613 whole entry): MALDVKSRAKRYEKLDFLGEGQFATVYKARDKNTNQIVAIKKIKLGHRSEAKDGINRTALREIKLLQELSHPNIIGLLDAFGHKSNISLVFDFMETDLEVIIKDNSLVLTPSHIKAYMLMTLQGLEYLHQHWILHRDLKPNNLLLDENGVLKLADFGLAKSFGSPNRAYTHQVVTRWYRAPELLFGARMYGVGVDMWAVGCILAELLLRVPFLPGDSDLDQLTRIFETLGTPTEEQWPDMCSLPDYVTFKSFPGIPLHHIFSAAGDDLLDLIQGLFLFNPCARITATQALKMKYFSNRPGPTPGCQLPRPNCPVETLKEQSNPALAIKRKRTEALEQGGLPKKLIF

Spiral organ of cochlea [9] = assay: Protection against cisplatin-induced toxicity in P3 mouse cochlear explants assessed as increase in outer hair cell count incubated for 24 hrs by phalloidin staining based confocal microscopy; assay type: functional, tissue-based
Mus musculus [10] = assay: (§5) Protection against cisplatin-induced ototoxicity in adult FVB mouse assessed as hearing thresholds at 32 kHz dosed at 50 uM administered to each left ear by transtympanic injection dosed 1 hr before cisplatin injection and measured after 15 days; assay type: functional, organism-based
Method in brief: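 P30 FVB mice under isoflurane received 5 μL compound in PBS + 0.5% DMSO into the left ear by transtympanic 33-gauge cannula; vehicle controls matched. Cisplatin i.p. 1 h later; one regimen added a second injection 24 h after cisplatin. Left-ear closed-field ABR thresholds at 8, 16, 32 kHz were taken before treatment and at day 15. Threshold shift is reported as mean ± SEM, paired 2-tailed t-test. Mice losing <10% bodyweight were excluded.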

Mus musculus [11] = assay: as §5, with “reduction in auditory brainstem response threshold elevation by measuring ABR threshold shits” for “hearing thresholds”; assay type: functional; method in brief: as §4
[12] = Solubility of the compound in citrate phosphate buffered saline incubated for 18 hrs by UV spectroscopy; assay type: physicochemical; conditions: buffer
Method in brief: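 A 10 mM DMSO stock was diluted into buffer and held 18 h at room temperature. It was then filtered and mixed 1:1 with 1-propanol. UV spectrum (250–500 nm) AUC was compared with a reference of stock in 1-propanol/isotonic citrate PBS. Triplicate.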

Spiral organ of cochlea [13] = assay: Protection against cisplatin-induced toxicity in P3 mouse cochlear explants assessed as increase in outer hair cell count at 100 to 500 nM incubated for 24 hrs by phalloidin staining based confocal microscopy; assay type: functional, tissue-based; method in brief: as §1
[14] = Mus musculus, HEI-OC1, read-out: EC50

Row | SMILES | EC50 [1] | EC50 [1, 14] | other results
1 | Cc1[nH]nc(C(N)=O)c1NC(=O)C(C)NC(=O)c1ccc(Cl)cc1 (configuration not stated) | Not Active |  | 
2 | O=C(Nc1ccc(F)cc1)c1n[nH]cc1NC(=O)c1c(F)cccc1F |  |  | Activity (Spiral organ of cochlea [2]): inactive
3 | CCCNC(=O)c1c(NC(=O)c2cc(S(=O)(=O)N3CCCC3)c(Cl)cc2Cl)cnn1C | Not Active |  | 
4 | Cn1cc(NC(=O)c2ccc(Cl)cc2Cl)c(C(=O)NCCc2ccco2)n1 | Not Active |  | 
5 | CCn1cc(NC(=O)c2c(F)cccc2F)c(C(=O)NCC(C)C)n1 | Not Active |  | 
6 | Cc1ccc(C(=O)Nc2c(C(=O)N(C)C)nn(C)c2C)cc1 | Not Active |  | 
7 | COc1cccc(F)c1C(=O)Nc1c[nH]nc1C(=O)NC1CCNCC1 |  | > 37.2 µM | 
8 | CCn1cc(NC(=O)c2ccc(Cn3cc(Cl)cn3)cc2)c(C(=O)NC2CCCC2)n1 |  | 5.04 µM | IC50 (CDK2/Cyclin A2): > 10 µM
9 | CC(C)CNC(=O)c1c(NC(=O)c2ccc(COCC(F)(F)C(F)F)cc2)cnn1C | Not Active |  | 
10 | O=C(N[C@H]1CCCNC1)c1n[nH]cc1NC(=O)c1c(F)cccc1F |  | > 37.9 µM | 
11 | Cc1nc(-c2ccnc(N)n2)cn1Cc1c(Cl)cccc1Cl | Not Active |  | 
12 | O=C(Cc1ccccc1)Nc1c[nH]nc1C(=O)Nc1ccc(F)cc1 |  | > 32.7 µM | 
13 | O=C(NCC1CC1)c1n[nH]cc1NC(=O)c1c(F)cccc1F |  | 0.044 µM | Activity (Spiral organ of cochlea [2]): inactive
14 | CNC(=O)c1nn(C)cc1NC(=O)c1ccccc1Cl | Not Active |  | 
15 | N[C@H]1CC[C@H](NC(=O)c2n[nH]cc2NC(=O)c2c(F)cccc2F)CC1 |  | > 33.5 µM | 
16 | Cc1ccc(-c2ccnc(NCC(C)n3nc(C)cc3C)n2)c(C)n1 (configuration not stated) | Not Active |  | 
17 | CCn1ccnc1CN(C)c1nccc(-c2ccc(C)nc2C)n1 | Not Active |  | 
18 | O=C(N[C@H]1CC[C@H](O)CC1)c1n[nH]cc1NC(=O)c1c(F)cccc1F |  |  | Activity (Mus musculus [3]): Non-Toxic; Activity (Mus musculus [4]): inactive; inhibition [5]: Active; inhibition [6]: Active; Activity (Mus musculus [7]): 10 dB; Activity (Spiral organ of cochlea [2]): Active; inhibition [8]: Active
19 | NS(=O)(=O)c1ccc(CCNc2nccc(-c3ccccn3)n2)cc1 | Not Active |  | 
20 | NS(=O)(=O)c1ccc(N/N=C2\C(=O)Nc3ccc(Br)cc32)cc1 |  | 0.127 µM | EC50 (Spiral organ of cochlea [9]): 1000 nM
21 | Cn1ncc(NC(=O)c2ccc(Cl)cc2Cl)c1C(=O)NCc1ccco1 | Not Active |  | 
22 | Cn1ncc(NC(=O)c2ccccc2Cl)c1C(=O)N1CCCCC1 | Not Active |  | 
23 | CCn1cc(NC(=O)c2ccc(Cl)cc2Cl)c(C(=O)Nc2ccccc2)n1 |  | 31.1 µM | IC50 (CDK2/Cyclin A2): > 10 µM
24 | N#Cc1ccc2c(c1)/C(=C1/C=CC(CN3CCOCC3)=CN1)C(=O)N2 |  | 3.63 µM | EC50 (Spiral organ of cochlea [9]): 15000 nM
25 | Cc1ncc(-c2ccnc(Nc3ccc(S(C)(=O)=O)cc3)n2)n1C(C)C [AZD-5438] |  |  | Activity (Mus musculus [3]): Non-Toxic; Activity (Mus musculus [4]): Active; inhibition [5]: Active; inhibition [6]: Active; Activity (Mus musculus [10]): Active; Activity (Mus musculus [11]): 14 dB; inhibition [8]: Active; solubility [12]: 68.8 µM (≈ 25.6 µg/mL)
26 | CN[C@@H]1CCN(C(=O)c2ccc(Nc3ncc(F)c(-c4cnc(C)n4C(C)C)n3)cc2)C1 | Not Active |  | 

Row | SMILES | EC50 [1] | EC50 [1, 14] | other results
27 | Cc1[nH]nc(C(N)=O)c1NC(=O)c1cc(F)c(F)c(F)c1 | Not Active |  | 
28 | Cn1cc(NC(=O)c2c(Cl)cccc2Cl)c(C(=O)NC2CCN(C(=O)c3c(Cl)cccc3Cl)CC2)n1 |  | > 49.4 µM | IC50 (CDK2/Cyclin A2): > 10 µM
29 | Cc1cc(Br)ccc1C(=O)Nc1c(C(N)=O)n[nH]c1C | Not Active |  | 
30 | O=C(Nc1ccc(F)cc1)c1n[nH]cc1NC(=O)C1CCCCC1 |  | > 32.2 µM | 
31 | CCCNC(=O)c1c(NC(=O)c2cc(S(=O)(=O)N(C)C)c(Cl)cc2Cl)cnn1C | Not Active |  | 
32 | O=C(NC1CCCCC1)c1n[nH]cc1NC(=O)c1c(F)cccc1F |  | > 27.3 µM | 
33 | Cc1[nH]nc(C(N)=O)c1NC(=O)c1cc(F)cc(Br)c1 | Not Active |  | 
34 | CC[C@H](CO)Nc1nc(NCc2ccccc2O)c2ncn(C(C)C)c2n1 [OLOMOUCINE II] |  | 0.595 µM | EC50 (Spiral organ of cochlea [9]): 3000 nM
35 | CCCNC(=O)c1c(NC(=O)c2ccc(Cl)cc2Cl)cnn1C | Not Active |  | 
36 | COc1ccc2c(c1)/C(=C/c1cnc[nH]1)C(=O)N2 [SU-9516] |  | 1.59 µM | EC50 (Spiral organ of cochlea [9]): 6000 nM
37 | O=C1Cc2c([nH]c3ccc(Br)cc23)-c2ccccc2N1 [KENPAULLONE] |  | 0.349 µM | inhibition [5]: Active; inhibition [6]: Active; EC50 (Spiral organ of cochlea [9]): 150 nM; inhibition [8]: Active
38 | NS(=O)(=O)c1ccc(CNc2nccc(-c3ccccn3)n2)cc1 | Not Active |  | 
39 | CCn1cc(NC(=O)c2ccccc2Cl)c(C(=O)NCC(C)C)n1 | Not Active |  | 
40 | O=C(Nc1c[nH]nc1C(=O)Nc1ccc(F)cc1)c1ccccc1 |  | > 33.2 µM | 
41 | CN(Cc1nccn1Cc1ccccc1)c1nccc(-c2ccccn2)n1 | Not Active |  | 
42 | CCCNC(=O)c1c(NC(=O)c2ccccc2Cl)cnn1C | Not Active |  | 
43 | O=C(NC1CCNCC1)c1n[nH]cc1NC(=O)c1c(F)cc(F)cc1F |  | > 30.9 µM | 
44 | Cn1ncc(NC(=O)c2n[nH]cc2Cl)c1C(=O)N1CCCCC1 | Not Active |  | 
45 | CCn1cc(NC(=O)c2ccc(COCC(F)(F)F)cc2)c(C(=O)NCC(C)C)n1 |  | 6.75 µM | IC50 (CDK2/Cyclin A2): > 10 µM
46 | CCC(Nc1nccc(-c2ccccn2)n1)c1ccc(S(C)(=O)=O)cc1 (configuration not stated) | Not Active |  | 
47 | c1ccc(Nc2nccc(-c3ccccn3)n2)cc1 | Not Active |  | 
48 | O=C(NC1CCNCC1)c1n[nH]cc1NC(=O)c1c(Cl)cccc1Cl |  |  | inhibition [5]: Active; Activity (Spiral organ of cochlea [13]): inactive; inhibition [6]: Active; inhibition [8]: Active
49 | Cc1[nH]nc(C(N)=O)c1NC(=O)c1ccc(OCC2CC2)cc1 | Not Active |  | 
50 | O=C(NC1CCNCC1)c1n[nH]cc1NC(=O)c1c(F)cccc1F |  | 22.5 µM | 
51 | O=C(NC1CCN(C(=O)c2c(Cl)cccc2Cl)CC1)c1n[nH]cc1NC(=O)c1c(Cl)cccc1Cl |  | 0.459 µM | Activity (Spiral organ of cochlea [2]): inactive; IC50 (CDK2/Cyclin A2): 0.76 µM
